According to ChEMBL document CHEMBL1139579, “Structure-activity relationship of a series of cyclohexylpiperidines bearing an amide side chain as antagonists of the human melanocortin-4 receptor” (Bioorg Med Chem Lett, 2005):

Columns and labels:
Melanocortin receptor 4 [1] = target: T1, Melanocortin receptor 4 (Homo sapiens, UniProt P32245); experiment: Stimulation of cAMP levels in the HEK293 cell line at 10 uM; type: functional, cell-based
Procedure, shortened: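 Agonism was measured as cAMP levels in HEK293 cells stably expressing human MC4R. The test ligand was applied at 10 μM, and the response was expressed relative to the response to α-MSH.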

Melanocortin receptor 4 [2] = target: T1, Melanocortin receptor 4; experiment: Inhibition of [125I]NDP-MSH (radioligand) binding to the hMC4R stably expressed in HEK293 cells; type: cell-based
Procedure, shortened: (§1)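 Competition binding was run on HEK293 cells stably transfected with human MC1R, MC3R, MC4R or MC5R, each receptor in its own line. The radioligand was [125I]-NDP-MSH. For the MC4R values, data are the average of two to three independent measurements.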

Melanocortin receptor 4 [3] = target: T1, Melanocortin receptor 4; experiment: Inhibition of [125I]-AgRP(83132) (radioligand) binding to the hMC4R stably expressed in HEK293 cells; type: cell-based
Procedure, shortened: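 Competition binding was run on HEK293 cells stably transfected with human MC4R. The radioligand was [125I]-AgRP(83–132).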

Melanocortin receptor 3 = Melanocortin receptor 3 (Homo sapiens, UniProt P41968); experiment: Inhibition of [125I]-NDP-MSH (radioligand) binding to the human MC3R stably expressed in HEK293 cells; type: cell-based; procedure, shortened: as §1
Melanocortin receptor 5 = Melanocortin receptor 5 (Homo sapiens, UniProt P33032); experiment: Inhibition of [125I]NDP-MSH (radioligand) binding to the human MC5R stably expressed in HEK293 cells; type: cell-based; procedure, shortened: as §1
HEK293 = experiment: Dose-dependent inhibition of cAMP production stimulated by 10 nM a-MSH in HEK293 cells; type: functional, cell-based, Homo sapiens
Procedure, shortened: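 Functional antagonism was measured as inhibition of cAMP production in HEK293 cells stably expressing human MC4R. Cells were stimulated with 10 nM α-MSH, and the test ligand was applied over a range of concentrations.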

[4] = target: Melanocyte-stimulating hormone receptor (Homo sapiens, UniProt Q01726); experiment: Inhibition of [125I]NDP-MSH (radioligand) binding to human MC1R at 10 um concentration stably expressed in HEK293 cells; type: cell-based
Procedure, shortened: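 Competition binding was run on HEK293 cells stably expressing human MC1R, with [125I]-NDP-MSH as the radioligand. The value is percent inhibition of binding with the test ligand at 10 µM.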

Melanocyte-stimulating hormone receptor, sequence (Q01726 whole entry): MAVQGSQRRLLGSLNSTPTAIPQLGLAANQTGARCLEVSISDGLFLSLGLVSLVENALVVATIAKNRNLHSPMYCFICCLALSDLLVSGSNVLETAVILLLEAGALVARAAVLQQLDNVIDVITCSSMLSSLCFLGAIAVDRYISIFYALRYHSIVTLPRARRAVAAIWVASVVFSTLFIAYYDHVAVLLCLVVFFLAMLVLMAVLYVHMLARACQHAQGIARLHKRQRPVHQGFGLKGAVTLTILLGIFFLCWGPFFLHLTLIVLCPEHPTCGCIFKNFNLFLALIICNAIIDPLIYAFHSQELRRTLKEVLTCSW
Melanocortin receptor 3, sequence (P41968 whole entry): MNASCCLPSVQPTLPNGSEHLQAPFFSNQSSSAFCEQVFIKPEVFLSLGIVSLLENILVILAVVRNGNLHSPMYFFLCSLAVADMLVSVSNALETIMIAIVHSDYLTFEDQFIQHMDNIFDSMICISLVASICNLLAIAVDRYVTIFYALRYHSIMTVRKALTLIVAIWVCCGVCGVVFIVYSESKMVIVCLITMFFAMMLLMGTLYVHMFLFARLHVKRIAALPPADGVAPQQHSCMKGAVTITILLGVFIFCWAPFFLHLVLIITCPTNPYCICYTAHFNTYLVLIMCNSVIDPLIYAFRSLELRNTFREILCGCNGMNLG
T1 sequence (P32245 whole entry): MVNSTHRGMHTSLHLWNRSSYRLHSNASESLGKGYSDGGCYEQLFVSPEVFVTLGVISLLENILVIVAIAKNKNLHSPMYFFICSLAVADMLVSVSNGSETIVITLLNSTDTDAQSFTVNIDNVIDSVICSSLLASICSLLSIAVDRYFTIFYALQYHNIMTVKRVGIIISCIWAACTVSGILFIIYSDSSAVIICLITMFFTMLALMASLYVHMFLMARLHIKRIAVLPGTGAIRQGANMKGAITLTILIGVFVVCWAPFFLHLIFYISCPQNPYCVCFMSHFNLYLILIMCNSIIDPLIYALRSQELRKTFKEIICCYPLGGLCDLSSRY
Melanocortin receptor 5, sequence (P33032 whole entry): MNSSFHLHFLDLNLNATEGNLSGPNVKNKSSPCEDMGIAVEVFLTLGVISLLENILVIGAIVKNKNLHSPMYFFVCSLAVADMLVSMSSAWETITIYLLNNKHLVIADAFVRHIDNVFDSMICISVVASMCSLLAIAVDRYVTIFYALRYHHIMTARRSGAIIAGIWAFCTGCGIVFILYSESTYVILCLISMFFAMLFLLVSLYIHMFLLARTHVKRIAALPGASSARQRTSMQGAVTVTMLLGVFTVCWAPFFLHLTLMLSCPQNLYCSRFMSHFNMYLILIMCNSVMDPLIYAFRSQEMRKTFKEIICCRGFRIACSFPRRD

SMILES | Stimulation (Melanocortin receptor 4 [1]) | Ki (Melanocortin receptor 4 [2]) | other results
NCCC(=O)N[C@H](Cc1ccc(Cl)cc1Cl)C(=O)N1CCN(C2(CNC(=O)c3ccccc3)CCCCC2)CC1 | 5.1% | 220 nM | –
NCCC(=O)N[C@H](Cc1ccc(Cl)cc1Cl)C(=O)N1CCN(C2(CNC(=O)c3ccc(Br)cc3)CCCCC2)CC1 | 12% | 240 nM | –
NCCC(=O)N[C@H](Cc1ccc(Cl)cc1Cl)C(=O)N1CCN(C2(CNC(=O)Cc3ccc(Cl)cc3)CCCCC2)CC1 | 1.4% | 23 nM | –
COc1ccc(C(=O)NCC2(N3CCN(C(=O)[C@@H](Cc4ccc(Cl)cc4Cl)NC(=O)CCN)CC3)CCCCC2)cc1 | 7.7% | 250 nM | –
COc1ccc(CC(=O)NCC2(N3CCN(C(=O)[C@@H](Cc4ccc(Cl)cc4Cl)NC(=O)CCN)CC3)CCCCC2)cc1OC | 2.7% | 18 nM | –
NCCC(=O)N[C@H](Cc1ccc(Cl)cc1Cl)C(=O)N1CCN(C2(CNC(=O)c3cccnc3)CCCCC2)CC1 | 4.3% | 220 nM | –
COc1ccc(NC(=O)NCC2(N3CCN(C(=O)[C@@H](Cc4ccc(Cl)cc4Cl)NC(=O)CCN)CC3)CCCCC2)cc1 | 1% | 36 nM | –
NCCC(=O)N[C@H](Cc1ccc(Cl)cc1Cl)C(=O)N1CCN(C2(CNC(=O)c3ccc(C(F)(F)F)cc3)CCCCC2)CC1 | 8.7% | 340 nM | –
NCCC(=O)N[C@H](Cc1ccc(Cl)cc1Cl)C(=O)N1CCN(C2(CNC(=O)Nc3ccc(F)cc3)CCCCC2)CC1 | 5.5% | 210 nM | –
NCCC(=O)N[C@H](Cc1ccc(Cl)cc1Cl)C(=O)N1CCN(C2(CNC(=O)Nc3ccc(Cl)cc3)CCCCC2)CC1 | 5.9% | 420 nM | –
NCCC(=O)N[C@H](Cc1ccc(Cl)cc1Cl)C(=O)N1CCN(C2(CNC(=O)c3ccco3)CCCCC2)CC1 | 4.5% | 260 nM | –
CN(C)c1ccc(NC(=O)NCC2(N3CCN(C(=O)[C@@H](Cc4ccc(Cl)cc4Cl)NC(=O)CCN)CC3)CCCCC2)cc1 | 2.7% | 62 nM | –
NCCC(=O)N[C@H](Cc1ccc(Cl)cc1Cl)C(=O)N1CCN(C2(CNC(=O)c3ccc([N+](=O)[O-])cc3)CCCCC2)CC1 | 6.7% | 120 nM | –
NCCC(=O)N[C@H](Cc1ccc(Cl)cc1Cl)C(=O)N1CCN(C2(CNCC3CCCCC3)CCCCC2)CC1 | 5.1% | 220 nM | –
CC(C)(C)CCNCC1(N2CCN(C(=O)[C@@H](Cc3ccc(Cl)cc3Cl)NC(=O)CCN)CC2)CCCCC1 | 3.6% | 340 nM | –
NCCC(=O)N[C@H](Cc1ccc(Cl)cc1Cl)C(=O)N1CCN(C2(CNC(=O)c3ccc(F)cc3)CCCCC2)CC1 | 7.9% | 190 nM | –
NCCC(=O)N[C@H](Cc1ccc(Cl)cc1Cl)C(=O)N1CCN(C2(CNC(=O)c3ccc(Cl)cc3)CCCCC2)CC1 | 10% | 210 nM | –
NCCC(=O)N[C@H](Cc1ccc(Cl)cc1Cl)C(=O)N1CCN(C2(CNCc3ccc(F)cc3)CCCCC2)CC1 | 6.4% | 61 nM | –
COc1ccc(CC(=O)NCC2(N3CCN(C(=O)[C@@H](Cc4ccc(Cl)cc4Cl)NC(=O)CCN)CC3)CCCCC2)cc1 | 0.6% | 4.2 nM | Ki (Melanocortin receptor 4 [3]): 2.8 nM; Ki (Melanocortin receptor 3): 1100 nM; Ki (Melanocortin receptor 5): 540 nM; IC50 (HEK293): 150 nM; Ki [4]: 5700 nM
CN(C)c1ccc(CNCC2(N3CCN(C(=O)[C@@H](Cc4ccc(Cl)cc4Cl)NC(=O)CCN)CC3)CCCCC2)cc1 | 4.2% | 110 nM | –
NCCC(=O)N[C@H](Cc1ccc(Cl)cc1Cl)C(=O)N1CCN(C2(CNC(=O)c3ccc(OC(F)(F)F)cc3)CCCCC2)CC1 | 8.9% | 400 nM | –

SMILES | Stimulation (Melanocortin receptor 4 [1]) | Ki (Melanocortin receptor 4 [2]) | other results
NCCC(=O)N[C@H](Cc1ccc(Cl)cc1Cl)C(=O)N1CCN(C2(CNC(=O)c3cccs3)CCCCC2)CC1 | 5.1% | 230 nM | –
CC(C)CNCC1(N2CCN(C(=O)[C@@H](Cc3ccc(Cl)cc3Cl)NC(=O)CCN)CC2)CCCCC1 | 0.7% | 180 nM | –
NCCC(=O)N[C@H](Cc1ccc(Cl)cc1Cl)C(=O)N1CCN(C2(CNCc3ccc(C(F)(F)F)cc3)CCCCC2)CC1 | 4.1% | 45 nM | –
N#Cc1ccc(CNCC2(N3CCN(C(=O)[C@@H](Cc4ccc(Cl)cc4Cl)NC(=O)CCN)CC3)CCCCC2)cc1 | 5% | 92 nM | –
NCCC(=O)N[C@H](Cc1ccc(Cl)cc1Cl)C(=O)N1CCN(C2(CNC(=O)c3ccncc3)CCCCC2)CC1 | 4.4% | 150 nM | –
NCCC(=O)N[C@H](Cc1ccc(Cl)cc1Cl)C(=O)N1CCN(C2(CNC(=O)C(F)(F)F)CCCCC2)CC1 | 0.9% | 490 nM | –
NCCC(=O)N[C@H](Cc1ccc(Cl)cc1Cl)C(=O)N1CCN(C2(CNCc3ccccc3F)CCCCC2)CC1 | 4.7% | 12 nM | Ki (Melanocortin receptor 4 [3]): 13 nM; Ki (Melanocortin receptor 3): 2300 nM; Ki (Melanocortin receptor 5): 1400 nM; IC50 (HEK293): 760 nM; Inhibition ([4]; hek293): 45%
NCCC(=O)N[C@H](Cc1ccc(Cl)cc1Cl)C(=O)N1CCN(C2(CNCCCc3ccccc3)CCCCC2)CC1 | 2.8% | 60 nM | –
NCCC(=O)N[C@H](Cc1ccc(Cl)cc1Cl)C(=O)N1CCN(C2(CNCc3ccc(OC(F)(F)F)cc3)CCCCC2)CC1 | 2.4% | 22 nM | –
COc1cccc(CC(=O)NCC2(N3CCN(C(=O)[C@@H](Cc4ccc(Cl)cc4Cl)NC(=O)CCN)CC3)CCCCC2)c1 | 1.8% | 7.6 nM | Ki (Melanocortin receptor 3): 650 nM; Ki (Melanocortin receptor 5): 470 nM; Ki [4]: 2800 nM
COc1ccccc1C(=O)NCC1(N2CCN(C(=O)[C@@H](Cc3ccc(Cl)cc3Cl)NC(=O)CCN)CC2)CCCCC1 | 6.5% | 350 nM | –
NCCC(=O)N[C@H](Cc1ccc(Cl)cc1Cl)C(=O)N1CCN(C2(CNCc3nccs3)CCCCC2)CC1 | 4.9% | 49 nM | –
NCCC(=O)N[C@H](Cc1ccc(Cl)cc1Cl)C(=O)N1CCN(C2(CNC(=O)Nc3ccc([N+](=O)[O-])cc3)CCCCC2)CC1 | 11% | 540 nM | –
NCCC(=O)N[C@H](Cc1ccc(Cl)cc1Cl)C(=O)N1CCN(C2(CNC(=O)Cc3cccs3)CCCCC2)CC1 | 3.4% | 8.4 nM | Ki (Melanocortin receptor 3): 1100 nM; Ki (Melanocortin receptor 5): 480 nM; Ki [4]: 4600 nM
Cc1ccc(C(=O)NCC2(N3CCN(C(=O)[C@@H](Cc4ccc(Cl)cc4Cl)NC(=O)CCN)CC3)CCCCC2)cc1 | 7.8% | 270 nM | –
NCCC(=O)N[C@H](Cc1ccc(Cl)cc1Cl)C(=O)N1CCN(C2(CN)CCCCC2)CC1 | 0.5% | 290 nM | –
COC(=O)c1ccc(NC(=O)NCC2(N3CCN(C(=O)[C@@H](Cc4ccc(Cl)cc4Cl)NC(=O)CCN)CC3)CCCCC2)cc1 | 12% | 260 nM | –
NCCC(=O)N[C@H](Cc1ccc(Cl)cc1Cl)C(=O)N1CCN(C2(CNC(=O)Cc3ccc(F)cc3)CCCCC2)CC1 | 2.3% | 21 nM | –
CC(C)(C)c1ccc(C(=O)NCC2(N3CCN(C(=O)[C@@H](Cc4ccc(Cl)cc4Cl)NC(=O)CCN)CC3)CCCCC2)cc1 | 8.2% | 520 nM | –
NCCC(=O)N[C@H](Cc1ccc(Cl)cc1Cl)C(=O)N1CCN(C2(CNCc3ccccc3)CCCCC2)CC1 | 5.1% | 18 nM | –
NCCC(=O)N[C@H](Cc1ccc(Cl)cc1Cl)C(=O)N1CCN(C2(CNCc3ccccn3)CCCCC2)CC1 | 3% | 36 nM | –
